Reference: ChEMBL document CHEMBL1141180, “Synthesis and antiviral activity of helioxanthin analogues” (J Med Chem, 2005)

Tests used:
Hepatitis B virus = test: Effective concentration to inhibit 50% of hepatitis B virus replication in a cell culture model; format: functional, organism-based
Hepatitis C virus = test: Effective concentration to inhibit 50% of hepatitis C virus replication in a cell culture model; format: functional, organism-based, Hepacivirus hominis
Procedure, shortened: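 HCV replicon Huh-Luc/neo cells grown to confluence, then treated with varying drug concentrations in DMEM with 10% dFBS for 3 days. Medium was removed and cells lysed in passive lysis buffer, shaken 15 min at room temperature. Lysate was mixed with luciferase substrate and luminescence read immediately as the measure of replicon activity.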

Human alphaherpesvirus 1 = test: Effective concentration to inhibit 50% of herpes simplex virus type 1 replication in a cell culture model; format: functional, organism-based
MT2 = test: Cytotoxicity against MT-2 cell lines of human; format: functional; conditions: read-out: ID50 (the source's name)
[1] = Effective concentration to inhibit 50% of cytomegalovirus (CMV) replication in a cell culture model; format: functional
Human gammaherpesvirus 4 = test: Effective concentration to inhibit 50% of epstein Barr virus replication in a cell culture model; format: functional, organism-based
CCRF-CEM = test: Cytotoxicity against CEM cell lines of human; format: functional; conditions: read-out: ID50 (the source's name)
[2] = Effective concentration to inhibit 50% of human immunodeficiency virus replication in a cell culture model; format: functional
Human alphaherpesvirus 2 = test: Effective concentration to inhibit 50% of herpes simplex virus type 2 replication in a cell culture model; format: functional, organism-based

| SMILES | EC50 (Hepatitis B virus) [µM] | EC50 (Hepatitis C virus) [µM] | EC50 (Human alphaherpesvirus 1) [µM] | IC50 (MT2) [µM] | EC50 [1] [µM] | EC50 (Human gammaherpesvirus 4) [µM] | IC50 (CCRF-CEM) [µM] | EC50 [2] [µM] | EC50 (Human alphaherpesvirus 2) [µM] |
| --- | --- | --- | --- | --- | --- | --- | --- | --- | --- |
| COc1ccc(-c2c3c(cc4ccc5c(c24)OCO5)C(=O)NC3=O)cc1OC | 0.8 | – | – | – | – | – | – | – | – |
| NC(=O)c1cc2ccc3c(c2c(-c2ccc4c(c2)OCO4)c1C(=O)O)OCO3 | 0.8 | 3 | 0.15 | 5 | 0.45 | 9 | 8.4 | > 5 | < 0.1 |
| O=C1c2cc3ccc4c(c3c(-c3ccc5c(c3)OCO5)c2C(=O)N1CCCO)OCO4 | > 20 | > 10 | > 30 | 22 | 8.1 | > 5 | 27 | > 22 | > 30 |
| O=c1[nH][nH]c(=O)c2c(-c3ccc4c(c3)OCO4)c3c4c(ccc3cc12)OCO4 | 0.03 | > 10 | 1.4 | 16 | – | > 25 | 50 | 2.7 | 1.4 |
| O=C1NCc2c1cc1ccc3c(c1c2-c1ccc2c(c1)OCO2)OCO3 | 0.08 | 1 | 0.29 | 4 | – | 11 | 4.5 | > 4 | 0.16 |
| CC(=O)NN1Cc2c(cc3ccc4c(c3c2-c2ccc3c(c2)OCO3)OCO4)C1=O | > 20 | > 10 | 5 | 7 | – | 13 | 40 | > 7 | 10 |
| O=C1NC(=O)c2c1cc1ccc3c(c1c2-c1ccc2c(c1)OCO2)OCO3 | > 10 | – | – | – | – | – | – | – | – |
| CN1Cc2c(cc3ccc4c(c3c2-c2ccc3c(c2)OCO3)OCO4)C1=O | > 20 | > 3 | 0.67 | 8 | – | > 20 | 6 | > 8 | 1 |
| O=C1c2cc3ccc4c(c3c(-c3ccc5c(c3)OCO5)c2CN1CCCO)OCO4 | > 0.9 | > 10 | 5 | 8 | – | > 20 | 6 | > 8 | 7 |
| CCOC(=O)c1c(C(=O)OCC)c(-c2ccc3c(c2)OCO3)c2c3c(ccc2c1OC)OCO3 | > 20 | > 10 | > 50 | 24 | – | > 20 | > 100 | > 24 | > 50 |
| O=C1c2cc3ccc4c(c3c(-c3ccc5c(c3)OCO5)c2C(=O)N1O)OCO4 | > 10 | > 10 | > 30 | 16 | – | > 5 | 17 | > 16 | > 30 |
| CNC(=O)c1cc2ccc3c(c2c(-c2ccc4c(c2)OCO4)c1C(=O)O)OCO3 | > 10 | > 10 | 12 | 26 | – | > 20 | 29 | > 26 | > 25 |
| CN(C)C(=O)c1cc2ccc3c(c2c(-c2ccc4c(c2)OCO4)c1C(=O)O)OCO3 | > 10 | > 10 | > 50 | 70 | – | > 20 | 76 | > 70 | > 50 |
| COc1ccc(-c2c(C(=O)O)c(C(N)=O)cc3ccc4c(c23)OCO4)cc1OC | 0.8 | 3 | 0.8 | 10 | – | > 20 | 3 | > 10 | > 3 |
| CN1Cc2cc3ccc4c(c3c(-c3ccc5c(c3)OCO5)c2C1=O)OCO4 | 0.08 | 3 | 14 | 26 | – | > 20 | 27 | > 26 | 14 |
| O=C1OCc2c1cc1c(Br)cc3c(c1c2-c1ccc2c(c1)OCO2)OCO3 | > 40 | > 10 | > 50 | > 100 | – | > 15 | 100 | > 100 | > 50 |
| O=c1[nH][nH]c(=O)c2c(-c3ccc4c(c3)OCO4)c3c4c(cc(Cl)c3cc12)OCO4 | > 20 | 10 | > 7 | 54 | – | > 20 | 38 | > 54 | > 40 |
| CC(=O)NN1C(=O)c2cc3ccc4c(c3c(-c3ccc5c(c3)OCO5)c2C1=O)OCO4 | 1 | > 10 | > 40 | > 100 | – | > 20 | 93 | > 100 | > 40 |

| SMILES | EC50 (Hepatitis B virus) [µM] | EC50 (Hepatitis C virus) [µM] | EC50 (Human alphaherpesvirus 1) [µM] | IC50 (MT2) [µM] | EC50 [1] [µM] | EC50 (Human gammaherpesvirus 4) [µM] | IC50 (CCRF-CEM) [µM] | EC50 [2] [µM] | EC50 (Human alphaherpesvirus 2) [µM] |
| --- | --- | --- | --- | --- | --- | --- | --- | --- | --- |
| O=c1[nH][nH]c(=O)c2c(-c3ccc4c(c3)OCO4)c3c4c(cc(I)c3cc12)OCO4 | > 10 | 10 | > 40 | 35 | – | > 20 | 40 | > 2 | > 40 |
| O=C(O)c1cc2ccc3c(c2c(-c2ccc4c(c2)OCO4)c1COCc1ccccc1)OCO3 | > 10 | > 10 | > 25 | 48 | – | > 20 | > 50 | > 48 | > 25 |
| O=C1NCc2c1cc1c(Br)cc3c(c1c2-c1ccc2c(c1)OCO2)OCO3 | > 10 | 10 | 6.5 | 54 | – | > 20 | 38 | > 54 | > 20 |
| O=C1OC(O)c2c1c(-c1ccc3c(c1)OCO3)c1c3c(ccc1c2O)OCO3 (stereo unspecified) | > 20 | > 10 | > 23 | 15 | – | > 10 | 39 | > 15 | > 28 |
| Nc1ccn([C@H]2CC[C@@H](CO)O2)c(=O)n1 [ZALCITABINE] | – | – | – | 70 | – | – | 5 | 0.8 | – |
| COC1=NC(=O)c2c1cc1ccc3c(c1c2-c1ccc2c(c1)OCO2)OCO3 | > 5 | > 10 | > 50 | > 100 | – | > 20 | > 100 | > 100 | > 50 |
| Cc1c(C(=O)OCCCO)cc2ccc3c(c2c1-c1ccc2c(c1)OCO2)OCO3 | > 10 | > 10 | > 25 | 10 | – | > 15 | 46 | > 10 | > 25 |
| O=C(O)c1cc2c(I)cc3c(c2c(-c2ccc4c(c2)OCO4)c1CO)OCO3 | – | 10 | > 50 | 80 | > 20 | > 20 | > 100 | > 80 | > 50 |
| O=C(O)c1cc2c(Br)cc3c(c2c(-c2ccc4c(c2)OCO4)c1CO)OCO3 | > 18 | – | > 50 | 50 | > 20 | > 20 | 46.5 | > 50 | > 50 |
| O=C1OCc2c1cc1c(I)cc3c(c1c2-c1ccc2c(c1)OCO2)OCO3 | > 20 | > 10 | > 25 | 80 | – | > 10 | 70 | > 80 | > 25 |
| O=C1c2cc3ccc4c(c3c(-c3ccc5c(c3)OCO5)c2CN1CCCOCc1ccccc1)OCO4 | > 20 | 10 | 13 | 28 | – | > 20 | 67 | > 28 | > 20 |
| NC(=O)c1cc2ccc3c(c2c(-c2ccc4c(c2)OCO4)c1C(N)=O)OCO3 | > 10 | > 10 | > 50 | > 100 | – | > 20 | > 100 | > 100 | > 50 |
| COc1ccc(-c2c3c(cc4ccc5c(c24)OCO5)C(=O)NC3)cc1OC | > 10 | 3 | 0.6 | 16 | – | > 20 | 5 | > 16 | 0.5 |
| COC(=O)c1c(C(=O)O)cc2ccc3c(c2c1-c1ccc2c(c1)OCO2)OCO3 | > 20 | > 10 | > 50 | 90 | – | > 20 | 74 | > 90 | > 50 |
| O=C(OCc1ccccc1)c1cc2ccc3c(c2c(-c2ccc4c(c2)OCO4)c1COCc1ccccc1)OCO3 | > 10 | 10 | > 50 | 100 | – | > 20 | 50 | > 100 | > 50 |
| CC(=O)NN1Cc2cc3ccc4c(c3c(-c3ccc5c(c3)OCO5)c2C1=O)OCO4 | 0.03 | > 10 | 17 | 25 | – | > 20 | 32 | > 25 | 40 |
| O=C(O)c1cc2ccc3c(c2c(-c2ccc4c(c2)OCO4)c1C(=O)O)OCO3 | > 10 | > 10 | > 50 | > 100 | – | > 20 | > 100 | > 100 | > 50 |
| COC(=O)c1cc2ccc3c(c2c(-c2ccc4c(c2)OCO4)c1C(=O)OC)OCO3 | > 20 | 10 | > 50 | 28 | – | > 20 | 50 | > 28 | > 50 |
